Shown is part of a subset that was picked to be rich in hits.
TLR4 MyD88 comp – blocks binding of human TLR4 to MyD88. inhibition, % at 8.4 µM. hit rate 0.18% among 200,000. HeLa CL3-4 TLR4/MyD88 BLA complementation, FRET ratio. O00206+Q99836. AID 861; in the data active = inhibition above about 25%
CHOP UPR activ – activators of apoptotic arm of unfolded protein response (CHOP); CHO-CHOP luciferase reporter, UPR activation, luminescence; percent of tunicamycin response over DMSO baseline; activation, % at 10 µM; hit rate 0.34% among 330,000; AID 449763;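 active = at 10 µM dose, activation of 40% or more, normalized to positive control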
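assay system = CHO CHOP reporter cells | amount = 500 CHO-CHOP cells per well | buffer or medium = F12 with 10% FBS | incubation = 16-18 h cell attachment, then 6 h compound exposure, 37 °C | detection = luminescence read with Steady-Glo | read-out = percent activation relative to tunicamycin control | controls = tunicamycin high control, DMSO low control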
UPR XBP1 act – activators of adaptive arm of unfolded protein response (XBP1). hit rate 0.33% among 330,000. CHO-XBP1 luciferase reporter, IRE1-XBP1 UPR activation, luminescence; percent of tunicamycin response, DMSO as zero. activation, % at 20 µM. AID 463104;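 active = versus positive control, 20 µM dose yields 30% or more activation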
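Material: CHO cell line with stable XBP1 luciferase reporter; buffer or medium: F12 medium containing 10% fetal bovine serum; compound: single point, 20 µM final compound, 1% DMSO; incubation: 6 h treatment, 37 °C; measured by: glow luminescence from Steady-Glo reagent; evaluation: activation, % of tunicamycin; control set: tunicamycin high, DMSO low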
TLR9-MyD88 block – TLR9-MyD88 interaction inhibition; Q9NR96+Q99836; CHO BLA complementation TLR9-MyD88, CCF4 FRET ratio; inhibition, % at 4.98 µM; hit rate 0.21% among 340,000; AID 504734;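 active = inhibition above the mean over all tested compounds plus 3 SD, cut at about 21% in these data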
Target sequence (Q99836 whole entry, looked up): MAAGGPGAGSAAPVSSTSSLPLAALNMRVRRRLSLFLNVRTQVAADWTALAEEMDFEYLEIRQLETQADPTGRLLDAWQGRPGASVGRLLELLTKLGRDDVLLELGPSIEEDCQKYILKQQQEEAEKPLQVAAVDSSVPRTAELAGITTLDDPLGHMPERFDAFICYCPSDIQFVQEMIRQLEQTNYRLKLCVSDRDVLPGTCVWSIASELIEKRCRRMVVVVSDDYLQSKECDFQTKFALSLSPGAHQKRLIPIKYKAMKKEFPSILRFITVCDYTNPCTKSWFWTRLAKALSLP
Target sequence (Q9NR96 whole entry, looked up): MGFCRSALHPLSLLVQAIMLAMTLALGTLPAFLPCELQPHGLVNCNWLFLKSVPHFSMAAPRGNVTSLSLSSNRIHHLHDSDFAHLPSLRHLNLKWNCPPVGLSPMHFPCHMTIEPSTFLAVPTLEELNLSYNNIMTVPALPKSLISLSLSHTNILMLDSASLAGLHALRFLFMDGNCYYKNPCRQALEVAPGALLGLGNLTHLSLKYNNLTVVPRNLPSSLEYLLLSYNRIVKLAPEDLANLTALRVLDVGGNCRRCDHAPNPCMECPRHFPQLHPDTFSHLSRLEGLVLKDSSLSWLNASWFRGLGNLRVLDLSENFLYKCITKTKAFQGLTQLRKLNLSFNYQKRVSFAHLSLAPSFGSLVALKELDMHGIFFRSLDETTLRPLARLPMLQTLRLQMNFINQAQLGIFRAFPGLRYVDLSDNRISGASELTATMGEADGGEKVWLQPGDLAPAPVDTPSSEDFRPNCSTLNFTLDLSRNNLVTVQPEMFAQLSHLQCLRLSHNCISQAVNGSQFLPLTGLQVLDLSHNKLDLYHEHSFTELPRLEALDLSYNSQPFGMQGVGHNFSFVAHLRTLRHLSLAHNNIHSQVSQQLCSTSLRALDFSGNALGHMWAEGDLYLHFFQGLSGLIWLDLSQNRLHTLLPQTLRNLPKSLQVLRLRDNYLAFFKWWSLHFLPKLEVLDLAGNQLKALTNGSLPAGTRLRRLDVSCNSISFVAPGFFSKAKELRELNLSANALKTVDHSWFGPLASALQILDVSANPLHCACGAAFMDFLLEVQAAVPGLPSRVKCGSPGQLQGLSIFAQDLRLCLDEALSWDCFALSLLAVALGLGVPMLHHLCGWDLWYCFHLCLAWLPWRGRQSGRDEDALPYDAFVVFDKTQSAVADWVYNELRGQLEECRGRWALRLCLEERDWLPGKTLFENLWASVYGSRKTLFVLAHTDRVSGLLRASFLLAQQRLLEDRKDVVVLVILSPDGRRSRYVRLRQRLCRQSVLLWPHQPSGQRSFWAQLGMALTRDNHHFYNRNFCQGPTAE
NOD2-RIPK2 inh – blocks binding of human NOD2 to RIPK2. O43353. CHO BLA complementation NOD2-RIPK2, CCF4 ratio. inhibition, % at 4.98 µM. hit rate 0.38% among 360,000. AID 624267; in the data active = inhibition above about 21%
CHOP inh – inhibitors of CHOP induction in ER stress response. CHO-K1 CHOP-promoter luciferase, tunicamycin-induced, 15-18 h. inhibition, % at 10 µM. hit rate 3.8% among 220,000. AID 2732;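 active = compounds that reduced the stress-induced luciferase reporter signal by more than about 70% of percent inhibition, limit read from the data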
TLR9-MyD88 conf – TLR9-MyD88 interaction inhibition, confirmation. CHO TLR9/MyD88 BLA complementation, CCF4 FRET ratio. hit rate 51% among 680. inhibition, % at 4.98 µM. AID 540250. shares compounds with TLR9-MyD88 block;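 active = mean inhibition across three repeats above about 21% taken from the earlier screen, limit read from the data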;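 also: blue over green emission ratio reports constitutive TLR9 MyD88 association via BLA complementation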
BLA counter-1 – counter-screen for TLR9-MyD88 inhibitors: non-selective beta-lactamase inhibitors; shares compounds with TLR9-MyD88 block; CHO-BLA cells, CCF4 FRET ratio, BLA reporter; inhibition, % at 4.98 µM; hit rate 7% among 680; AID 540251;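 active = mean inhibition above a 50% cutoff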;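 also: counterscreen of TLR9-MyD88 hits on CMV-driven BLA in CHO-K1 cells; higher means less blue over green ratio so more BLA blockade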
TLR9 CHO cytotox – counter-screen for TLR9-MyD88 inhibitors: cytotoxicity in CHO cells; luminescence; inhibition, % at 4.98 µM; shares compounds with TLR9-MyD88 block; AID 588336; hit rate 39% among 680; in the data active = inhibition above about 11%
NOD2-RIPK2 conf – confirmation of human NOD2-RIPK2 interaction inhibitors. shares compounds with NOD2-RIPK2 inh. CHO cells, NOD2-RIPK2 BLA complementation, CCF4 FRET. inhibition, % at 4.98 µM. hit rate 70% among 1,200;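 active = mean inhibition across replicates above a set limit taken from the earlier primary screen, cut at about 21% in these data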
BLA counter-2 – NOD2-RIPK2 counterscreen BLA reporter activity | inhibition, % at 4.98 µM | hit rate 57% among 1,200 | CHO BLA reporter, CCF4 FRET ratio | shares compounds with NOD2-RIPK2 inh;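 active = mean inhibition above the low-control mean inhibition plus three low-control SD, cut at about 11% in these data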
Large screens that a line does not name were inactive (follow-up assays come after a bar, where shown).

COc1cc(OC)c(OC)cc1C#N	none
OCCCc1nc2n(n1)C(c1ccccc1)C=C(c1ccc(F)cc1)N2 (configuration not stated)	TLR9-MyD88 block 39.2, NOD2-RIPK2 inh 51.1 | TLR9-MyD88 conf 21.4 | BLA counter-1 inactive | TLR9 CHO cytotox inactive | NOD2-RIPK2 conf 39.9 | BLA counter-2 45.0
Nc1c(Cl)cc(-c2[nH]c3cc(C(=O)NCCO)ccc3c(=O)c2O)cc1Cl	TLR9-MyD88 block 21.4, NOD2-RIPK2 inh 28.3 (no result: TLR4 MyD88 comp, CHOP inh) | TLR9-MyD88 conf inactive | BLA counter-1 inactive | TLR9 CHO cytotox inactive | NOD2-RIPK2 conf 34.7 | BLA counter-2 38.0
Cc1cn([C@H]2C[C@H](O)[C@@H](CNCc3cccn3-c3ccncc3)O2)c(=O)[nH]c1=O	none (no result: TLR4 MyD88 comp, CHOP UPR activ, UPR XBP1 act, CHOP inh)
CCOC(=O)n1c(=O)n(Cc2c(Cl)cccc2Cl)c2ccccc21	TLR9-MyD88 block 23.6, NOD2-RIPK2 inh 22.9, CHOP inh 72.7 | TLR9-MyD88 conf inactive | BLA counter-1 inactive | TLR9 CHO cytotox inactive | NOD2-RIPK2 conf 28.9 | BLA counter-2 27.4
Oc1ccc(/C=C/c2ccc3cccc(O)c3n2)cc1Br	TLR9-MyD88 block 26.5, NOD2-RIPK2 inh 26.5 (no result: TLR4 MyD88 comp, CHOP inh) | TLR9-MyD88 conf inactive | BLA counter-1 inactive | TLR9 CHO cytotox inactive | NOD2-RIPK2 conf 39.3 | BLA counter-2 46.7
CCn1c(=O)c([N+](=O)[O-])c(Cl)c2ccccc21	TLR9-MyD88 block 44.2, NOD2-RIPK2 inh 88.2, CHOP inh 107.6 | TLR9-MyD88 conf 61.8 | BLA counter-1 inactive | TLR9 CHO cytotox 96.5 | NOD2-RIPK2 conf 96.0 | BLA counter-2 22.4
CC(C)c1ccc(NC(=O)Cn2c(=O)oc3ccccc32)cc1	none (no result: TLR4 MyD88 comp, CHOP inh)
CCNC(=O)C1(C)CCCN(C(=O)c2nc(C)oc2C)C1 (configuration not stated)	none (no result: TLR4 MyD88 comp, CHOP UPR activ, UPR XBP1 act, TLR9-MyD88 block, CHOP inh)
O=C(NCCN1CCC(n2c(=O)[nH]c3ccccc32)CC1)c1ccncc1	none (no result: TLR4 MyD88 comp, CHOP UPR activ, UPR XBP1 act, TLR9-MyD88 block, CHOP inh)
Nc1cccc2c1C(=O)N(C(=O)c1cccc(S(=O)(=O)N3CCCC3)c1)C2=O	TLR9-MyD88 block 22.6, NOD2-RIPK2 inh 22.0 | TLR9-MyD88 conf inactive | BLA counter-1 inactive | TLR9 CHO cytotox inactive | NOD2-RIPK2 conf 28.0 | BLA counter-2 34.8
CCOc1ccc2cc(/C=C/C(=O)c3ccco3)c(Cl)nc2c1	TLR4 MyD88 comp 35.8, TLR9-MyD88 block 29.2, NOD2-RIPK2 inh 26.6 | TLR9-MyD88 conf inactive | BLA counter-1 inactive | TLR9 CHO cytotox inactive | NOD2-RIPK2 conf inactive | BLA counter-2 inactive
Cc1ccc(-c2nc(SC(C)C(=O)NC3CC3)n[nH]2)cc1 (configuration not stated)	none (no result: TLR4 MyD88 comp, CHOP UPR activ, UPR XBP1 act, CHOP inh)
CCC(=O)Nc1ccc2oc(-c3cccnc3)nc2c1	none (no result: TLR4 MyD88 comp)
O=c1oc2c(O)cccc2cc1-c1nc2ccccc2[nH]1	TLR9-MyD88 block 54.3, NOD2-RIPK2 inh 58.2 (no result: TLR4 MyD88 comp, CHOP inh) | TLR9-MyD88 conf 45.1 | BLA counter-1 54.4 | TLR9 CHO cytotox inactive | NOD2-RIPK2 conf 72.6 | BLA counter-2 79.2
O=C(NC(Cc1c[nH]c2ccccc12)C(=O)O)OCC1c2ccccc2-c2ccccc21 (configuration not stated)	none (no result: TLR4 MyD88 comp, CHOP UPR activ, UPR XBP1 act, TLR9-MyD88 block, CHOP inh)
CC(C)N1CCc2c(sc(NC(=S)NC(=O)c3ccccc3)c2C#N)C1	none
Clc1ccc(N=NN2CCOCC2)cc1	none (no result: TLR4 MyD88 comp)
O=C(OCC(=O)N1CCCCCC1)c1cc(S(=O)(=O)N2CCOCC2)ccc1F	none (no result: TLR4 MyD88 comp, CHOP UPR activ, UPR XBP1 act, CHOP inh)
